The text below walks through data of ChEMBL document CHEMBL4257575, “Discovery of Novel Flavonoid Dimers To Reverse Multidrug Resistance Protein 1 (MRP1, ABCC1) Mediated Drug Resistance in Cancers Using a High Throughput Platform with "Click Chemistry"” (J Med Chem, 2018).

The data set has as its target Multidrug resistance-associated protein 1 (Homo sapiens, UniProt P33527). As to the kind of experiment: Inhibition of MRP1 in human 2008/MRP1 cells assessed as potentiation of doxorubicin-induced cytotoxicity by measuring cell survival at 2 uM after 5 days by MTS assay relative to control. The class given is cell-based. To be noted: 120 h. The gist of the method:
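2008/MRP1 cells (retroviral human MRP1 transfectant; RPMI 1640, 10% FBS) at 4,000 per well, with 100 nM doxorubicin plus crude, unpurified click products in DMSO: 2 µM in the primary screen, 1 µM in the secondary. Incubated 5 days at 37 °C. MTS/PMS added for 2 h at 37 °C, absorbance read at 490 nm. % survival is relative to wells without DOX or product. Run in triplicate, at least three experiments.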
On the technique in general: Formazan colour is commonly taken as a measure of viable cells.

Chain of Multidrug resistance-associated protein 1 (P33527 whole entry): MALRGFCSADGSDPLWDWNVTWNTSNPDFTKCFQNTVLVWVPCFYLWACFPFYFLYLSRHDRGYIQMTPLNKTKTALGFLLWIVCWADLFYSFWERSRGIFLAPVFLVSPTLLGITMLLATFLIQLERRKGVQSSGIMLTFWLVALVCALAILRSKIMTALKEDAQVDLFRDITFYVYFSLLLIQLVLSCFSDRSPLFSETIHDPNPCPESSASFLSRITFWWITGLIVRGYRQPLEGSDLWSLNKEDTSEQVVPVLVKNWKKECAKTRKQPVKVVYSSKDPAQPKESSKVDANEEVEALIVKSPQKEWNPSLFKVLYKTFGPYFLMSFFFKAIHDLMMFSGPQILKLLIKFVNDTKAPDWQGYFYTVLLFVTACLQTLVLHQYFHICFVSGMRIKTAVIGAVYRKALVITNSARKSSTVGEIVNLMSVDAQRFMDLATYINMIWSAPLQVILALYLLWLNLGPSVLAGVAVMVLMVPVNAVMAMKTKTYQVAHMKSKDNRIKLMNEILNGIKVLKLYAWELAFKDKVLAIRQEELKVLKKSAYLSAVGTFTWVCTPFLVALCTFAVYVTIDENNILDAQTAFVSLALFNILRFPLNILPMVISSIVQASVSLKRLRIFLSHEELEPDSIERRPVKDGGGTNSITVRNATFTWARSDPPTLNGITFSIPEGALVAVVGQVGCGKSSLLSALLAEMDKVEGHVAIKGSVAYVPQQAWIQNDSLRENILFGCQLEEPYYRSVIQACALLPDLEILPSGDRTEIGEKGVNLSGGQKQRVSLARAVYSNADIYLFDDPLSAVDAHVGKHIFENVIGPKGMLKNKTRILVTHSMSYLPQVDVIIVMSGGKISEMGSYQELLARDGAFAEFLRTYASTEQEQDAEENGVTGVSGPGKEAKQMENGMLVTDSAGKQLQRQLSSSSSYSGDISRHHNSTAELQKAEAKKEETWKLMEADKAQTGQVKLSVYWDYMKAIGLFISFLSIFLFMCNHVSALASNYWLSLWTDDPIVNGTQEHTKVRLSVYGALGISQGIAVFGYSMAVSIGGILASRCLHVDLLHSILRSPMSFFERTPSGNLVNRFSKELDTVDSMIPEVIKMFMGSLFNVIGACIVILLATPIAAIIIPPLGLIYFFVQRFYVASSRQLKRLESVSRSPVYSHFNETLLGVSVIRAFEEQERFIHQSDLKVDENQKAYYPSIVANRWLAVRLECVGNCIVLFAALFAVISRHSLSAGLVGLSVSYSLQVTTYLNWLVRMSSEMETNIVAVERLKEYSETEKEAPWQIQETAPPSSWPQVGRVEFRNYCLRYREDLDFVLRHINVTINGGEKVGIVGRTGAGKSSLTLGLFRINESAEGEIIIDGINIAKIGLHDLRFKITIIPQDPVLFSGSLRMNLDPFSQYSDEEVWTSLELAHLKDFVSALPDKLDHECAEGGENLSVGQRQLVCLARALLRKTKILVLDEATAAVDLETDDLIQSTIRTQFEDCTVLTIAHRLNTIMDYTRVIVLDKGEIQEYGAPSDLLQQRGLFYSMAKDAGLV

With `O=C(/C=C/c1ccc(OCCCCc2cn(CCOc3cccc4c(=O)cc(-c5ccccc5)oc34)nn2)cc1)c1ccccc1O`, the Survival was 85%.

As to `[N-]=[N+]=NCCOCCOc1cccc(-c2oc3ccccc3c(=O)c2OCc2ccccc2)c1`, the Survival is reported as 86%.

For the compound `O=c1cc(-c2ccccc2)oc2cc(OCCCCc3cn(CCOCCOCCOc4ccc(-c5oc6ccccc6c(=O)c5OCc5ccccc5)cc4)nn3)ccc12`, the Survival worked out at 63%.

In the case of `COc1cccc(COc2c(-c3ccc(OCCOCCn4cc(CCCOc5ccc(-c6nc7ccccc7c(=O)[nH]6)cc5)nn4)cc3)oc3ccccc3c2=O)c1`, the Survival stood at 67%.

`O=c1[nH]c(-c2ccc(OCCCc3cn(CCOCCOc4cccc(-c5oc6ccccc6c(=O)c5OCc5ccccc5)c4)nn3)cc2)nc2ccccc12`: the Survival is recorded as 67%.

As to `COc1cccc(COc2c(-c3ccc(OCCOCCn4cc(CNc5ccccc5)nn4)cc3)oc3ccccc3c2=O)c1`, the Survival worked out at 89%.

As for `O=c1c(OCc2ccccc2)c(-c2ccc(OCCOCCn3cc(-c4cccc(-c5cn(CCOCCOc6ccc(-c7oc8ccccc8c(=O)c7OCc7ccccc7)cc6)nn5)c4)nn3)cc2)oc2ccccc12`, the Survival was 87%.

Consider `O=c1cc(-c2ccc(OCCCc3cn(CCOCCOc4ccc(-c5oc6ccccc6c(=O)c5OCc5ccccc5)cc4)nn3)cc2)oc2ccccc12`, for which the Survival is reported as 50%.

For the compound `O=c1cc(-c2ccccc2)oc2cc(OCCCc3cn(CCOCCOc4ccc(-c5oc6ccccc6c(=O)c5OCc5ccccc5)cc4)nn3)ccc12`, the Survival is listed as 51%.

For the compound `C#CCCN1C(=O)c2ccccc2C1=O`, the Survival is listed as 83%.

`COc1cccc(COc2c(-c3ccc(OCCOCCn4cc(CCCOc5ccc(-c6cc(=O)c7ccccc7o6)cc5)nn4)cc3)oc3ccccc3c2=O)c1`: the Survival stood at 68%.

Turning to `CN(CCN(C)Cc1cn(CCOCCOc2ccc3oc(-c4ccccc4)cc(=O)c3c2)nn1)Cc1cn(CCOCCOc2ccc3c(=O)cc(-c4ccccc4)oc3c2)nn1`, the Survival is on record as 99%.

For `O=Cc1ccc(OCCCCc2cn(CCOCCOCCOc3ccc(-c4cc(=O)c5ccccc5o4)cc3)nn2)cc1`, the Survival is 70%.

Take `CCc1ccc(O)c(C(=O)/C=C/c2ccc(OCCCCc3cn(CCOCCOc4ccc5c(=O)cc(-c6ccccc6)oc5c4)nn3)cc2)c1`: the Survival turned out to be 68%.

For `Cc1ccc(O)c(C(=O)/C=C/c2ccc(OCCCCc3cn(CCOc4cccc5c(=O)cc(-c6ccccc6)oc45)nn3)cc2)c1`, the Survival turned out to be 77%.

As to `O=c1c(OCc2ccccc2)c(-c2ccc(OCCOCCOCCn3cc(-c4ccc(-c5cn(CCOCCOCCOc6ccc(-c7oc8ccccc8c(=O)c7OCc7ccccc7)cc6)nn5)cc4)nn3)cc2)oc2ccccc12`, the Survival was found to be 86%.

For the compound `O=Cc1ccc(OCCCCc2cn(CCOCCOCCOc3ccc(-c4cc(=O)c5cc(F)ccc5o4)cc3)nn2)cc1`, the Survival is on record as 74%.

As for `O=c1cc(-c2ccc(OCCOCCOCCn3cc(CN(Cc4ccccc4)Cc4cn(CCOCCOCCOc5ccc(-c6cc(=O)c7cc(F)ccc7o6)cc5)nn4)nn3)cc2)oc2ccc(F)cc12`, the Survival amounted to 54%.

Consider `O=c1c(OCc2ccccc2)c(-c2ccc(OCCOCCOCCn3cc(-c4cccc(-c5cn(CCOCCOCCOc6ccc(-c7oc8ccccc8c(=O)c7OCc7ccccc7)cc6)nn5)c4)nn3)cc2)oc2ccccc12`, for which the Survival stood at 80%.

Take `O=c1cc(-c2ccc(OCCOCCn3cc(-c4ccc(-c5cn(CCOCCOc6ccc(-c7cc(=O)c8cc(F)ccc8o7)cc6)nn5)cc4)nn3)cc2)oc2ccc(F)cc12`: the Survival came to 77%.

On to `O=C(/C=C/c1ccc(OCCCCc2cn(CCOc3cccc4c(=O)cc(-c5ccccc5)oc34)nn2)cc1)c1ccc(F)cc1O`, for which the Survival is 73%.

As to `O=c1cc(-c2ccccc2)oc2cc(OCCOCCOCCn3cc(CN4CCN(Cc5cn(CCOCCOCCOc6ccc7c(=O)cc(-c8ccccc8)oc7c6)nn5)CC4)nn3)ccc12`, the Survival was 89%.

`COc1cccc(COc2c(-c3ccc(OCCOCCn4cc(CCN5C(=O)c6ccccc6C5=O)nn4)cc3)oc3ccccc3c2=O)c1`: the Survival was 75%.
